Results of several laboratories.
Compare with care: the assays were run in different laboratories.
Effect on: cell growth or viability

CCSC(=O)c1ncn2c(=O)n(C)nnc12  IC50 (U-87 MG; resazurin; 7 days): 64000 nM
CC1=C(O)C(=O)C=C2C1=CC=C1[C@@]2(C)CC[C@@]2(C)[C@@H]3C[C@](C)(C(=O)OCCCCO)CC[C@]3(C)CC[C@]12C  IC50 (AGS; MTT; 48 h): 350 nM
CCN1C(=O)N(c2c(F)c(OC)cc(OC)c2F)Cc2cnc3[nH]c(CN4CCOCC4)cc3c21  IC50 (JMSU-1; ATP luminescence; 96 h): 8.79 nM
C#CCSc1nc(Sc2nnnn2-c2ccccc2)c2nnn(Cc3ccc(OC)cc3)c2n1  IC50 (Raji; MTS; 6 days): 3320 nM
Cc1ncn2c(=O)n(C)nnc12  IC50 (U-87 MG; resazurin; 7 days): 3000 nM
COc1ccc(Br)cc1/C=C/C(=O)c1ccc(NC(C)=O)cc1  IC50 (MEF; MTT; 72 h): 1000 nM
COc1c(C)c(OS(=O)(=O)c2ccc3ccccc3c2)c(C)c(OS(=O)(=O)c2ccc3ccccc3c2)c1C(=O)/C=C/c1ccccc1  IC50 (KKU-M213; SRB; 72 h): > 50000 nM
C=CC(=O)Nc1cc(Nc2nccc(-c3cn(C4CC4)c4ccccc34)n2)c(OC)cc1N(C)CCN(C)C  IC50 (PC-9; ATP luminescence; 72 h): 4.1 nM
CC1=C(O)C(=O)C=C2C1=CC=C1[C@@]2(C)CC[C@@]2(C)[C@@H]3C[C@](C)(C(=O)OCCCCCO)CC[C@]3(C)CC[C@]12C  IC50 (AGS; MTT; 48 h): 430 nM
CC(=O)Nc1nc(C)c(-c2csc(Nc3ccccc3)n2)s1  IC50 (MEF; MTT; 72 h): 21400 nM
CC1=C(O)C(=O)C=C2C1=CC=C1[C@@]2(C)CC[C@@]2(C)[C@@H]3C[C@](C)(C(=O)OCCCCCCCCO)CC[C@]3(C)CC[C@]12C  IC50 (AGS; MTT; 48 h): 420 nM
COc1ccc(/C=C/C(=O)c2cc(Br)ccc(=O)c2O)cc1  IC50 (MEF; MTT; 72 h): 6000 nM
CC1=C(O)C(=O)C=C2C1=CC=C1[C@@]2(C)CC[C@@]2(C)[C@@H]3C[C@](C)(C(=O)OCCCOc4ccccc4)CC[C@]3(C)CC[C@]12C  IC50 (AGS; MTT; 48 h): 1360 nM
O=C1NCCc2[nH]c(-c3ccncc3)cc21  IC50 (EKVX): > 10000 nM
COc1cccc2c1C(=O)c1c(O)c3c(c(O)c1C2=O)C[C@@](O)(C(=O)CO)C[C@@H]3O[C@H]1C[C@H](N)[C@H](O)[C@H](C)O1  IC50 (AGS; MTT; 24 h): < 625 nM
COCCCOC(=O)[C@]1(C)CC[C@]2(C)CC[C@]3(C)C4=CC=C5C(=CC(=O)C(O)=C5C)[C@]4(C)CC[C@@]3(C)[C@@H]2C1  IC50 (AGS; MTT; 48 h): 390 nM
CC(C)[C@H](N)c1nc2cc(-c3ccncc3F)sc2c(=O)[nH]1  IC50 (SHP77; MTT): 760 nM
CCN1CCN(c2ccc(Nc3cc(N(C)C(=O)Nc4c(Cl)c(OC)cc(OC)c4Cl)ncn3)cc2)CC1  IC50 (JMSU-1; ATP luminescence; 96 h): 25.9 nM
CC1=C(O)C(=O)C=C2C1=CC=C1[C@@]2(C)CC[C@@]2(C)[C@@H]3C[C@](C)(C(=O)OCCCN4C(=O)C5C=CC=CC5C4=O)CC[C@]3(C)CC[C@]12C (some centres unmarked)  IC50 (AGS; MTT; 48 h): 370 nM
O=c1[nH]cc(S(=O)(=O)Nc2cccc(-c3nnc(-c4cccc(Cl)c4)o3)c2)c(=O)[nH]1  IC50 (PC-9; MTT; 24 h): 1100 nM
